Source: ChEMBL document CHEMBL4513216, “Probing the Open Global Health Chemical Diversity Library for Multistage-Active Starting Points for Next-Generation Antimalarials” (ACS Infect Dis, 2020)

Assay: Toxicity liver stage against HepG2, at 10uM
Type: cell-based
Parameters: test concentration 10 uM, cell line HepG2-A16-CD81EGFP
Conditions: human, HepG2-A16-CD81EGFP cells; read-out: INHIBITION
Summary of the method: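 Uninfected HepG2-A16-CD81EGFP cells, 3 × 10^3 per well, 1536-well, plated on prespotted compound at 10 μM final, parasite-free screening media added to match infected plates; puromycin 10 μM positive, DMSO 0.5% negative; run in parallel with 48 h PbLuc assay at 37 °C, 5% CO2; viability by CellTiter-Glo luminescence, normalized to controls.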

O=C1N(Cc2ccccn2)C[C@H]2CN(S(=O)(=O)c3ccccc3)CCN12
cytotoxicity at 10 µM: 4.97%

Cc1nc(C)c(CN2CCOC[C@H](Oc3ccc(S(C)(=O)=O)cc3)C2)s1
cytotoxicity at 10 µM: 5.25%

CN1CCC(N2CCOC[C@H](OCC(=O)N(C)C)C2)CC1
cytotoxicity at 10 µM: 1.44%

O=S1(=O)N(c2ccccc2)C[C@@H](O)[C@]12CCNC2
cytotoxicity at 10 µM: 2.63%

CC(C)CC(NC(=O)c1ccco1)c1nnc2ccccn12 (stereo not given)
cytotoxicity at 10 µM: -6.21%

CC(=O)N1CC(C(=O)Nc2cccc(OC(F)F)c2)C1
cytotoxicity at 10 µM: 1.22%

CN(C)C(=O)CNC(=O)c1ccc2ccc(N(C)CC3CC3)n2c1
cytotoxicity at 10 µM: 1.11%

COCC(=O)NCC1Cn2nnc(-c3ccoc3)c2CO1 (stereo not given)
cytotoxicity at 10 µM: 17%

CCN1CC2(CC1=O)CN(C(C)=O)CCN(S(C)(=O)=O)C2 (stereo not given)
cytotoxicity at 10 µM: 0.38%

Cc1cnc(N2CCC3(CCC(C(=O)NC(C)C)OC3)CC2)nc1 (stereo not given)
cytotoxicity at 10 µM: 0.903%

O=C(C1CCCO1)N1CCC2(CC1)CNCCO2 (stereo not given)
cytotoxicity at 10 µM: -7.06%

CS(=O)(=O)N1CCCC12CCCN(C(=O)c1ccnnc1)C2 (stereo not given)
cytotoxicity at 10 µM: -143%

O=C1CCCN1Cc1ncn2c1CN(C(=O)C1CC=CC1)CCC2
cytotoxicity at 10 µM: 6.4%

Cc1nccc([C@@H]2C[C@@H]3CCN(S(=O)(=O)N(C)C)C[C@H]3O2)n1
cytotoxicity at 10 µM: -3.38%

CNC(=O)[C@@]12CCC3(CCN(C(=O)C(C)C)CC3)[C@@H]1CN(S(C)(=O)=O)C2
cytotoxicity at 10 µM: 3.89%

CNC(=O)N1CCN(C(=O)N(C)C)CC2(CC(=O)N(C)C2)C1 (stereo not given)
cytotoxicity at 10 µM: 4.9%

O=c1nc(SCc2ccncc2)c2c(n1CCO)CCCC2
cytotoxicity at 10 µM: -23.8%

CCOC(=O)N1CCN(C(=O)CCn2ccc3c(OC)cccc32)CC1
cytotoxicity at 10 µM: 9.69%

CCn1nccc1CNc1[nH]cnc2nc(C)nc1-2
cytotoxicity at 10 µM: -12%

Cc1nc(CCC(N)=O)cc(C2CCCN2S(C)(=O)=O)n1 (stereo not given)
cytotoxicity at 10 µM: -5.32%

CC(C)(C)Nc1c(C2CCN(C(=O)C3CC3)CC2)nc2ccccn12
cytotoxicity at 10 µM: 4.58%

CC(=O)NCC(=O)N1CCCC1c1ccc(CN2CCOCC2)cn1 (stereo not given)
cytotoxicity at 10 µM: -2.3%

CC(C)(C)OC(=O)N1CCn2c(nnc2C2CCCNC2)C1 (stereo not given)
cytotoxicity at 10 µM: -1.58%

Cc1cc(C(F)(F)F)n2nc(C3CCCN(S(C)(=O)=O)C3)cc2n1 (stereo not given)
cytotoxicity at 10 µM: 1.49%

Cc1cc(N2CCCC(c3n[nH]c4ncccc34)C2)ncn1 (stereo not given)
cytotoxicity at 10 µM: -3.22%

O=S(=O)(c1ccccc1F)N1CCCCC1c1cc[nH]n1 (stereo not given)
cytotoxicity at 10 µM: 1.22%

CNc1ccc(CC2CCCN(C(=O)c3scnc3C)C2)nn1 (stereo not given)
cytotoxicity at 10 µM: -10.4%

O=C(CC1CCCC1)N1CCCC1c1nc(O)cc(-c2ccccn2)n1 (stereo not given)
cytotoxicity at 10 µM: -3.73%

COc1ccc(C(=O)Nc2nncs2)cn1
cytotoxicity at 10 µM: -11.9%

Cc1ccc(S(=O)(=O)N(C)Cc2cnccn2)cc1N(C)C
cytotoxicity at 10 µM: 12%

CC(C)CC(NC(=O)CSCC(N)=O)c1cccs1 (stereo not given)
cytotoxicity at 10 µM: -0.431%

CNC(=O)CNC(=O)NCc1cc2c(s1)CCC(C)(C)C2
cytotoxicity at 10 µM: 4.08%

CCc1ncc2c(n1)CN(Cc1nc(-c3ccco3)oc1C)CC2
cytotoxicity at 10 µM: 6.15%

O=C(NCc1ccc(OCC2CC2)nc1)C1COc2ccccc2O1 (stereo not given)
cytotoxicity at 10 µM: 0.0616%

CC(Cc1cccc(F)c1)C(=O)NS(=O)(=O)c1ccc2c(c1)OCCO2 (stereo not given)
cytotoxicity at 10 µM: 9.83%

O=C(NCCSC1CCCC1)c1c(F)cccc1F
cytotoxicity at 10 µM: 8.74%

O=C(CN1CCOC(Cn2cccn2)C1)NC1CCN(C2CC2)CC1 (stereo not given)
cytotoxicity at 10 µM: 1.1%

Cc1ccc(-c2nc(CCNC(=O)C3CC(=O)N(C)C3)cs2)cc1 (stereo not given)
cytotoxicity at 10 µM: -5.54%

Cc1nnc(C2Cc3ccccc3CN2Cc2ncc(Cl)n2C)o1 (stereo not given)
cytotoxicity at 10 µM: 8.72%

CCCC(C(=O)NCCc1nc(C)cs1)N(C)C (stereo not given)
cytotoxicity at 10 µM: -4.17%

CCN1CCN(C(=O)c2scnc2C)CC1
cytotoxicity at 10 µM: 11.7%

Cc1nc(CNCC(O)COc2ccc3c(c2)OCO3)cs1 (stereo not given)
cytotoxicity at 10 µM: 4%

COC1CCCN(C(=O)NCC(F)F)C1 (stereo not given)
cytotoxicity at 10 µM: 7.51%

Cc1nn(CC(C)C)c(N(C)C)c1CNCCS(C)(=O)=O
cytotoxicity at 10 µM: 6.59%

Cn1ccc(C(=O)N(CC(F)F)c2cccc(Cl)c2)cc1=O
cytotoxicity at 10 µM: 0.541%

O=C1CN(C(=O)C2CCOC2)CCN1Cc1ccc(Cl)cc1 (stereo not given)
cytotoxicity at 10 µM: -150%

Cc1ccc(F)c(C(=O)Nc2cccc(CCN3CCCC3)c2)c1
cytotoxicity at 10 µM: 0.0833%

CS(=O)(=O)CCCNCc1c(Cl)cccc1N1CCCC1
cytotoxicity at 10 µM: 1.18%

COCCC(=O)NC(C)(C(N)=O)c1cccc(Cl)c1 (stereo not given)
cytotoxicity at 10 µM: 17.7%

Cc1cc(S(=O)(=O)N(CCO)C2CC2)ccc1F
cytotoxicity at 10 µM: 0.866%

CC(=O)NCC1CCN(C(=O)c2c(C)[nH]c3ccc(Cl)cc23)CC1
cytotoxicity at 10 µM: 8.11%

C=C(C)CN(Cc1cccc(O)c1)C1CCC(O)CC1 (stereo not given)
cytotoxicity at 10 µM: 17.3%

CC(c1nc(C(C)(C)C)no1)N1CCN(CC(=O)N2CCOCC2)CC1 (stereo not given)
cytotoxicity at 10 µM: -2.67%

Cc1n[nH]c(C)c1C1CCCN1C(=O)NCCSC(C)(C)C (stereo not given)
cytotoxicity at 10 µM: -11%

CN1C(=O)CC(c2cnn(C)c2)C12CCN(C(=O)c1cccn1C)CC2 (stereo not given)
cytotoxicity at 10 µM: -74%

O=C(C1CC=CC1)N1CCC2(CC1)CN(Cc1ccccn1)CCO2
cytotoxicity at 10 µM: -10.1%

CC(C)[C@@H]1CN(c2ccc(C(F)(F)F)cn2)C[C@H]1NS(C)(=O)=O
cytotoxicity at 10 µM: 8.46%

Cc1cnccc1N1CCCN(C(=O)CCc2n[nH]c(C)c2C)CC1
cytotoxicity at 10 µM: -3.79%

CC(=O)N[C@@H]1CN(C(=O)c2ccoc2)C[C@H]1c1ccc(C)cc1
cytotoxicity at 10 µM: 16.2%

CN1CCCN(c2nc(C3CCCC3)nc3c2cnn3C)CC1
cytotoxicity at 10 µM: -3.9%

CC(C)C(=O)NCC(=O)NCC1CCN(c2cnn(C)c(=O)c2)CC1
cytotoxicity at 10 µM: 3.47%

Cn1cc(-c2ccnc(NCC3CCCCO3)n2)cn1 (stereo not given)
cytotoxicity at 10 µM: -131%

C[C@@H]1CN(c2cc(N3CCC(O)CC3)ncn2)C[C@@]1(O)C1CCC1
cytotoxicity at 10 µM: -5.73%

COc1ccc(Cl)cc1-n1c(COC(C)C)n[nH]c1=O
cytotoxicity at 10 µM: -7.5%

COCC(=O)N1CCC(C(=O)Nc2ccc(C(C)=O)cc2)CC1
cytotoxicity at 10 µM: 1.73%

CCn1c(CN(C)C)nnc1C1CCN(Cc2cccc(C#N)c2)CC1
cytotoxicity at 10 µM: 6.5%

CC(C)C(NC(N)=O)C(=O)N1CCN(c2ccccc2Cl)C(=O)C1 (stereo not given)
cytotoxicity at 10 µM: -1.56%

CCc1nnsc1C(=O)N1CCCC(COc2ccc(F)cc2)C1 (stereo not given)
cytotoxicity at 10 µM: -155%

COCC(=O)N1Cc2cnc(Cc3ccc(OC)cc3)nc2C1
cytotoxicity at 10 µM: -15.8%

CCCc1nc(N2Cc3cnn(Cc4ccc(F)cc4)c3C2)no1
cytotoxicity at 10 µM: 17.3%

Cn1c(=O)c2cc(C(=O)NCc3ccccn3)ccc2n(C)c1=O
cytotoxicity at 10 µM: -6.14%

O=C(c1ccccn1)N1CCc2nc(-c3cnccn3)nc(O)c2C1
cytotoxicity at 10 µM: 0.487%

Cc1cc(CN2CCN(c3ccc4nncn4n3)C(C)C2)on1 (stereo not given)
cytotoxicity at 10 µM: 6.91%

O=C(Nc1ccc(CCN2CCOCC2)cc1)C1CCC1
cytotoxicity at 10 µM: -9.95%

O=C(NCCNc1ncccn1)C1CCCC1
cytotoxicity at 10 µM: -22.9%

COc1cccc(N2CCC(CNCc3cccc(C#N)c3)C2)c1 (stereo not given)
cytotoxicity at 10 µM: -15.3%

CC(C)n1cc(CN2CCCN(C(=O)C(C)n3cncn3)CC2)cn1 (stereo not given)
cytotoxicity at 10 µM: -16.2%

Cc1cnn(C2CCCN(C(=O)CCc3ccncc3)C2)c1 (stereo not given)
cytotoxicity at 10 µM: -10.7%

CC(C)n1cc(CN2CCCN(C(=O)C3CCCN3C)CC2)cn1 (stereo not given)
cytotoxicity at 10 µM: -10%

CCN(CC1CCCO1)C(=O)Nc1cccc(Cl)c1OC (stereo not given)
cytotoxicity at 10 µM: -21.4%

CC(=O)Nc1nc(C(=O)N2CCCC2c2ccc(Br)cc2)cs1 (stereo not given)
cytotoxicity at 10 µM: -18.4%

O=C1NCC(C(=O)Nc2ncc(Cc3ccc(F)cc3)s2)N1 (stereo not given)
cytotoxicity at 10 µM: 0.639%

Cc1ccc(C)n1-c1ccc(C(=O)NCCNc2ncccn2)cc1
cytotoxicity at 10 µM: -1.25%

CCOc1ccnc(N2CCN(C(=O)C(C)(C)C#N)CC2)n1
cytotoxicity at 10 µM: -4.91%

CC(C)c1nc(C2CCCN(C(=O)Cc3cccnc3)C2)no1 (stereo not given)
cytotoxicity at 10 µM: -8.97%

COCC(C)N(C)C(=O)c1nc(S(C)(=O)=O)n2ccccc12 (stereo not given)
cytotoxicity at 10 µM: -11%

O=C(Nc1nnc(C2CC2)s1)NC1CCN(Cc2ccccc2)C1 (stereo not given)
cytotoxicity at 10 µM: -10.7%

Cn1cnc2c1CCN(Cc1cccc(OCC(N)=O)c1)C2
cytotoxicity at 10 µM: -9.98%

Cc1nc2cc(=O)[nH]n2c(C)c1CC(=O)Nc1ccc2ccccc2n1
cytotoxicity at 10 µM: -4.15%

Cc1ccccc1CNC(=O)Cc1c(C)nc2cc(=O)[nH]n2c1C
cytotoxicity at 10 µM: -2.35%

N#Cc1ccccc1N1CCCN(C(=O)CCc2nccs2)CC1
cytotoxicity at 10 µM: -2.12%

Cc1ccc(NC2CCN(C(=O)c3cnc(C)s3)CC2)nn1
cytotoxicity at 10 µM: 2.48%

CCc1nc(C2CCCN2C(=O)c2c[nH]c(C)n2)no1 (stereo not given)
cytotoxicity at 10 µM: -0.674%

Cn1nc2c(cc1=O)CN(Cc1nc(-c3cccs3)no1)CC2
cytotoxicity at 10 µM: -2.82%

CC(C)c1nc(C2CCCN2CCCc2nc3ccccc3o2)no1 (stereo not given)
cytotoxicity at 10 µM: -8.43%

O=C(NCC(=O)N1CCc2ccccc2C1)c1ccoc1
cytotoxicity at 10 µM: -4.59%

Cc1noc(C)c1CNCC1CCCN1c1cccnn1 (stereo not given)
cytotoxicity at 10 µM: 3.3%

Cc1ccc(NC(=O)C(C)N2CCCN(c3nccs3)CC2)c(C)c1 (stereo not given)
cytotoxicity at 10 µM: 2.72%

O=S(=O)(C1CC1)N1C[C@@H]2COC[C@]2(COc2ccccn2)C1
cytotoxicity at 10 µM: 5.57%

Cn1cc(N2CC3(CCN(Cc4nccs4)CC3)OCC2=O)cn1
cytotoxicity at 10 µM: 5.86%

CS(=O)(=O)N[C@@H]1CN(Cc2ccncc2)C[C@@H]2CCCO[C@@H]21
cytotoxicity at 10 µM: 13.1%

O=C(NC1CCCC1)N1CC[C@H]2[C@H]1CCN2c1nncs1
cytotoxicity at 10 µM: -7.73%

O=C(c1ccnnc1)N1CCN2C[C@H](OCc3cccnc3)C[C@H]2C1
cytotoxicity at 10 µM: -72.4%

CCN1C[C@@H]2[C@@H](OC)CCN(S(=O)(=O)c3cccnc3)[C@@H]2C1
cytotoxicity at 10 µM: -77%

c1ccc(COC[C@H]2CC[C@H]3[C@H](CCN3c3ncccn3)O2)nc1
cytotoxicity at 10 µM: -78%

COc1ccc(CN2CCn3c(C(=O)N(C)C)cnc3C2)cc1
cytotoxicity at 10 µM: -69.6%

CCOCC1CN(C(=O)Cc2ccccn2)Cc2c1cnn2C (stereo not given)
cytotoxicity at 10 µM: -72%

CC(C)(C)c1n[nH]cc1CNCC1CCN(C2CC2)C1 (stereo not given)
cytotoxicity at 10 µM: 2.16%

CC(C)c1nn(C)c(Cl)c1CNCC(=O)N1CCN(C)CC1
cytotoxicity at 10 µM: 2.2%

CCOC(=O)c1cnn(C2CCN(C(=O)CC3CCCC3)CC2)c1N
cytotoxicity at 10 µM: 0.969%
